Assay results: ChEMBL document CHEMBL1153921, “Design, synthesis, and biological evaluation of novel 1-(1H-1,2,4-triazole-1-yl)-2-(2,4-difluorophenyl)-3-substituted benzylamino-2-propanols” (2009)
Converted amounts (≈) assume the structure as drawn.

Key:
Type in all cases: functional
Pichia kudriavzevii = test: Antimicrobial activity against Candida krusei by micro-broth dilution method
How it was run: (§1)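 Clinical isolates. Tested by broth microdilution in 96-well plates following NCCLS M27-A2. MIC80, the minimum concentration inhibiting growth by 80%, was recorded. Marketed reference antifungals were included as positive controls.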

Candida albicans = test: Antimicrobial activity against Candida albicans by micro-broth dilution method
How it was run: (§2)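 ATCC standard strains. Broth microdilution in 96-well plates following NCCLS M27-A2 (reference broth dilution method for yeasts). Endpoint is MIC80, the lowest concentration giving 80% growth inhibition. Marketed reference antifungals ran alongside as positive controls.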

Cryptococcus neoformans = test: Antimicrobial activity against Cryptococcus neoformans by micro-broth dilution method; how it was run: as §2
Candida parapsilosis = test: Antimicrobial activity against Candida parapsilosis by micro-broth dilution method; settings: Lodderomyces parapsilosis; how it was run: as §1
Candida tropicalis = test: Antimicrobial activity against Candida tropicalis by micro-broth dilution method; how it was run: as §1
Trichophyton rubrum = test: Antimicrobial activity against Trichophyton rubrum by micro-broth dilution method; how it was run: as §1
Nannizzia gypsea = test: Antimicrobial activity against Microsporum gypseum by micro-broth dilution method; how it was run: as §1
Aspergillus fumigatus = test: Antimicrobial activity against Aspergillus fumigatus by micro-broth dilution method; how it was run: as §1

SMILES | MIC80 (Pichia kudriavzevii) | MIC80 (Candida albicans) | MIC80 (Cryptococcus neoformans) | MIC80 (Candida parapsilosis) | MIC80 (Candida tropicalis) | MIC80 (Trichophyton rubrum) | MIC80 (Nannizzia gypsea) | MIC80 (Aspergillus fumigatus)
CCCCN(Cc1ccccc1Cl)CC(O)(Cn1cncn1)c1ccc(F)cc1F (centres undefined) | 1 µg/mL (≈ 2.3 µM) | 1 µg/mL (≈ 2.3 µM) | 0.25 µg/mL (≈ 0.575 µM) | 0.25 µg/mL (≈ 0.575 µM) | 0.25 µg/mL (≈ 0.575 µM) | 1 µg/mL (≈ 2.3 µM) | 0.25 µg/mL (≈ 0.575 µM) | > 64 µg/mL
CCCCN(Cc1cccc(F)c1)CC(O)(Cn1cncn1)c1ccc(F)cc1F (centres undefined) | 1 µg/mL (≈ 2.39 µM) | 0.0156 µg/mL (≈ 0.0373 µM) | 0.25 µg/mL (≈ 0.597 µM) | 0.25 µg/mL (≈ 0.597 µM) | 0.25 µg/mL (≈ 0.597 µM) | 1 µg/mL (≈ 2.39 µM) | 0.0625 µg/mL (≈ 0.149 µM) | > 64 µg/mL
CCCN(Cc1ccc([N+](=O)[O-])cc1)CC(O)(Cn1cncn1)c1ccc(F)cc1F (centres undefined) | 0.0625 µg/mL (≈ 0.145 µM) | 0.0156 µg/mL (≈ 0.0362 µM) | 0.25 µg/mL (≈ 0.579 µM) | 0.0625 µg/mL (≈ 0.145 µM) | 0.25 µg/mL (≈ 0.579 µM) | 0.25 µg/mL (≈ 0.579 µM) | 0.0156 µg/mL (≈ 0.0362 µM) | 64 µg/mL (≈ 148 µM)
CCCCN(Cc1ccc(CC)cc1)CC(O)(Cn1cncn1)c1ccc(F)cc1F (centres undefined) | 1 µg/mL (≈ 2.33 µM) | 0.0039 µg/mL (≈ 0.0091 µM) | 0.25 µg/mL (≈ 0.583 µM) | 4 µg/mL (≈ 9.33 µM) | 1 µg/mL (≈ 2.33 µM) | 4 µg/mL (≈ 9.33 µM) | 1 µg/mL (≈ 2.33 µM) | > 64 µg/mL
CCCCN(Cc1cccc(Cl)c1)CC(O)(Cn1cncn1)c1ccc(F)cc1F (centres undefined) | 1 µg/mL (≈ 2.3 µM) | 1 µg/mL (≈ 2.3 µM) | 0.25 µg/mL (≈ 0.575 µM) | 0.25 µg/mL (≈ 0.575 µM) | 1 µg/mL (≈ 2.3 µM) | 1 µg/mL (≈ 2.3 µM) | 0.25 µg/mL (≈ 0.575 µM) | > 64 µg/mL
C[C@@H]1[C@H](O)[C@@H](C)/C=C/C=C/C=C/C=C/C=C/C=C/C=C/[C@H](O[C@@H]2O[C@H](C)[C@@H](O)[C@H](N)[C@@H]2O)C[C@@H]2O[C@](O)(C[C@@H](O)C[C@@H](O)[C@H](O)CC[C@@H](O)C[C@@H](O)CC(=O)O[C@H]1C)C[C@H](O)[C@H]2C(=O)O [AMPHOTERICIN B] | 2 µg/mL (≈ 2.16 µM) | 2 µg/mL (≈ 2.16 µM) | 2 µg/mL (≈ 2.16 µM) | 2 µg/mL (≈ 2.16 µM) | 2 µg/mL (≈ 2.16 µM) | 2 µg/mL (≈ 2.16 µM) | 2 µg/mL (≈ 2.16 µM) | 64 µg/mL (≈ 69.3 µM)
CCCN(Cc1cccc(Cl)c1)CC(O)(Cn1cncn1)c1ccc(F)cc1F (centres undefined) | 0.25 µg/mL (≈ 0.594 µM) | 0.0625 µg/mL (≈ 0.148 µM) | 0.25 µg/mL (≈ 0.594 µM) | 0.25 µg/mL (≈ 0.594 µM) | 0.25 µg/mL (≈ 0.594 µM) | 4 µg/mL (≈ 9.5 µM) | 0.0625 µg/mL (≈ 0.148 µM) | > 64 µg/mL
OC(Cn1cncn1)(Cn1cncn1)c1ccc(F)cc1F [FLUCONAZOLE] | 4 µg/mL (≈ 13.1 µM) | 0.5 µg/mL (≈ 1.63 µM) | 1 µg/mL (≈ 3.27 µM) | 1 µg/mL (≈ 3.27 µM) | 1 µg/mL (≈ 3.27 µM) | 4 µg/mL (≈ 13.1 µM) | 0.25 µg/mL (≈ 0.816 µM) | > 64 µg/mL
CC(C)N(Cc1ccccc1Cl)CC(O)(Cn1cncn1)c1ccc(F)cc1F (centres undefined) | 0.0625 µg/mL (≈ 0.148 µM) | 0.0625 µg/mL (≈ 0.148 µM) | 0.25 µg/mL (≈ 0.594 µM) | 0.25 µg/mL (≈ 0.594 µM) | 0.25 µg/mL (≈ 0.594 µM) | 0.25 µg/mL (≈ 0.594 µM) | 0.0625 µg/mL (≈ 0.148 µM) | > 64 µg/mL
CCC(C)n1ncn(-c2ccc(N3CCN(c4ccc(OCC5COC(Cn6cncn6)(c6ccc(Cl)cc6Cl)O5)cc4)CC3)cc2)c1=O (centres undefined) [ITRACONAZOLE] | 0.5 µg/mL (≈ 0.709 µM) | 0.0625 µg/mL (≈ 0.0886 µM) | 0.125 µg/mL (≈ 0.177 µM) | 0.125 µg/mL (≈ 0.177 µM) | 0.125 µg/mL (≈ 0.177 µM) | 0.125 µg/mL (≈ 0.177 µM) | 0.0625 µg/mL (≈ 0.0886 µM) | 0.5 µg/mL (≈ 0.709 µM)
CCCCN(Cc1ccc(Cl)cc1Cl)CC(O)(Cn1cncn1)c1ccc(F)cc1F (centres undefined) | 16 µg/mL (≈ 34.1 µM) | 0.0039 µg/mL (≈ 0.00831 µM) | 1 µg/mL (≈ 2.13 µM) | 4 µg/mL (≈ 8.52 µM) | 1 µg/mL (≈ 2.13 µM) | 16 µg/mL (≈ 34.1 µM) | 0.25 µg/mL (≈ 0.533 µM) | > 64 µg/mL
CCCN(Cc1cccc(F)c1)CC(O)(Cn1cncn1)c1ccc(F)cc1F (centres undefined) | 0.0625 µg/mL (≈ 0.155 µM) | 0.0156 µg/mL (≈ 0.0386 µM) | 0.0625 µg/mL (≈ 0.155 µM) | 0.0625 µg/mL (≈ 0.155 µM) | 0.25 µg/mL (≈ 0.618 µM) | 1 µg/mL (≈ 2.47 µM) | 0.0625 µg/mL (≈ 0.155 µM) | > 64 µg/mL
CC(C)N(Cc1ccccc1F)CC(O)(Cn1cncn1)c1ccc(F)cc1F (centres undefined) | 0.25 µg/mL (≈ 0.618 µM) | 0.0625 µg/mL (≈ 0.155 µM) | 0.25 µg/mL (≈ 0.618 µM) | 0.0625 µg/mL (≈ 0.155 µM) | 0.25 µg/mL (≈ 0.618 µM) | 1 µg/mL (≈ 2.47 µM) | 0.0625 µg/mL (≈ 0.155 µM) | > 64 µg/mL
